What was measured:
Plasmodium falciparum = assay: Antimalarial activity against Plasmodium falciparum infected in human O+ erythrocytes after 48 hrs by HRP2-ELISA method; format: functional, organism-based
[1] = system: Radical scavenging activity; assay: Antioxidant activity assessed as DPPH free radical scavenging activity at 100 uM after 1 hr; format: functional
In short: (§1)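 Test compound at various concentrations added to 60 µM methanolic DPPH. Held 1 h at room temperature, then absorbance read at 517 nm; trolox used as reference standard. Values from three experiments.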

[2] = Antioxidant activity assessed as ABTS free radical scavenging activity at 100 uM after 12 hrs; format: functional
In short: (§2)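 ABTS radical cation made by mixing 7 mM ABTS stock with 2.45 mM potassium persulfate, left 12 h in dark. Ethanolic compound solution added to ABTS solution, absorbance at 734 nm read after mixing up to 6 min. Reported as % ABTS radical scavenged; triplicate.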

[3] = system: Radical scavenging activity; assay: Antioxidant activity assessed as DPPH free radical scavenging activity after 1 hr; format: functional; in short: as §1
[4] = Antioxidant activity assessed as ABTS free radical scavenging activity after 12 hrs; format: functional; in short: as §2

IC50 (Plasmodium falciparum) [µM]	IC50 [3] [µM]	IC50 [4] [µM]	SMILES	inhibition [1] [%]	inhibition [2] [%]
31.8			COc1ccc2ccccc2c1C=C1C(=O)OC(C)(C)OC1=O	9.48	4.73
37.2			COc1cc(C=C2C(=O)OC(C)(C)OC2=O)ccc1OCc1ccccc1	10.7	3.62
> 100			CC1(C)OC(=O)C(=Cc2cccs2)C(=O)O1	6.32	3.77
36.1			COc1ccc(C=C2C(=O)OC(C)(C)OC2=O)cc1OCc1ccccc1		
35.2			CN(C)c1ccc(C=C2C(=O)OC(C)(C)OC2=O)cc1	10.3	13.9
> 100			O=C1CCCC(=O)C1=Cc1ccccc1		
33.2			COc1ccc(OC)c(C=C2C(=O)OC(C)(C)OC2=O)c1	12.2	13.8
> 100			CC1(C)OC(=O)C(=Cc2c3ccccc3cc3ccccc23)C(=O)O1	8.76	10.7
26.1			COc1ccc(C=C2C(=O)OC(C)(C)OC2=O)cc1OC	4.74	6.84
24.3			CC1(C)OC(=O)C(=C/C=C/c2ccccc2)C(=O)O1	53.1	20.2
> 100			CC1(C)OC(=O)C2(OC2c2ccccc2)C(=O)O1 (stereo not drawn)		
> 100			CC1(C)OC(=O)C2(OC2c2ccccc2[N+](=O)[O-])C(=O)O1 (stereo not drawn)		
34.6			CC1(C)OC(=O)C(=Cc2ccc(O)cc2)C(=O)O1	5.12	14.4
15.5	39.1	30.7	CCOc1cc(C=C2C(=O)OC(C)(C)OC2=O)ccc1O	66.2	95.6
34.7			COc1ccc(C=C2C(=O)OC(C)(C)OC2=O)c(OC)c1OC	5.72	13
37.8			CC1(C)OC(=O)C(=Cc2ccccc2)C(=O)O1		
	22.4	25.5	O=C1O[C@H]([C@@H](O)CO)C(O)=C1O [ASCORBIC ACID]	99.4	98
41.7			CC1(C)OC(=O)C(=Cc2c[nH]c3ccccc23)C(=O)O1	1.79	3.12
12.4	80	72.2	COc1ccc(C=C2C(=O)OC(C)(C)OC2=O)cc1O	40.2	52.8
36.4			COc1ccc(C=C2C(=O)OC(C)(C)OC2=O)cc1	5.81	9.26
14.3			CC1(C)OC(=O)C(=Cc2ccc3ccccc3c2)C(=O)O1	20.6	17
33.9			COc1cc(OC)c(OC)cc1C=C1C(=O)OC(C)(C)OC1=O	6.23	9.86
9.68	24	30.5	COc1cc(C=C2C(=O)OC(C)(C)OC2=O)ccc1O	76	92.6
16.1			CC1(C)OC(=O)C(=Cc2cccc3ccccc23)C(=O)O1	8.88	7.55
28.1			CC1(C)OC(=O)C(=Cc2ccc3c(c2)OCO3)C(=O)O1	8.2	8.25
39.6			CC1(C)OC(=O)C(=Cc2ccccc2[N+](=O)[O-])C(=O)O1	6.41	1.3
20.2			COc1cc(C=C2C(=O)OC(C)(C)OC2=O)cc(OC)c1OC	3.24	5.33
	15.7	16.2	Cc1c(C)c2c(c(C)c1O)CCC(C)(C(=O)O)O2 (stereo not drawn) [TROLOX]	99.5	99.1

SMILES	IC50 (Plasmodium falciparum) [µM]	IC50 [3] [µM]	IC50 [4] [µM]	inhibition [1] [%]	inhibition [2] [%]
C[C@@H]1CC[C@H]2[C@@H](C)C(=O)O[C@@H]3O[C@@]4(C)CC[C@@H]1[C@]32OO4 [ARTEMISININ]	0.0028				
